Experimental data published in ChEMBL document CHEMBL4184225, “Discovery of selective 2,4-diaminoquinazoline toll-like receptor 7 (TLR 7) agonists” (Bioorg Med Chem Lett, 2018).

Experiments:
[1] = molecular target: T1, Cytochrome P450 1A2 (Homo sapiens, UniProt P05177); experiment: Inhibition of CYP1A2 (unknown origin); format: ADME
T1 sequence (P05177 whole entry): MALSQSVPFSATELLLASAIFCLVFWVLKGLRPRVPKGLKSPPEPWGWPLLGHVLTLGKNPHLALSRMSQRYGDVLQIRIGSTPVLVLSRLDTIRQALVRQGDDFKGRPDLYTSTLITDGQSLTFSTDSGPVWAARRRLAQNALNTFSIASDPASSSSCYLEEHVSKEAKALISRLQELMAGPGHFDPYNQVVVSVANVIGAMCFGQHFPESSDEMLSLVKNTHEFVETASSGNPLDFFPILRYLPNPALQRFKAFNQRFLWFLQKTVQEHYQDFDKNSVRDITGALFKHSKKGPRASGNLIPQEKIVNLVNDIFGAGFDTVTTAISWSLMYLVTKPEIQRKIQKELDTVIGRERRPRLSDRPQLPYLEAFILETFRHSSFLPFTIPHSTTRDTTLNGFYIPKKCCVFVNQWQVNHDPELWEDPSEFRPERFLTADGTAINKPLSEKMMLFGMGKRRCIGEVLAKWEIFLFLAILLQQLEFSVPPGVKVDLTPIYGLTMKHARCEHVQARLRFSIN

[2] = Cytotoxic activity against HEK293 cells assessed as reduction in cell viability incubated for 6 hrs; format: cell-based; conditions: human
Summary of the method: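 HEK293 cells transfected with the CMV-TLR7 construct alone, treated with a compound dilution series for 6 h at 37°C, 5% CO₂. Viability read by ATP luminescence. Reported as CC50.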

[3] = molecular target: T2, Cytochrome P450 2C8 (Homo sapiens, UniProt P10632); experiment: Inhibition of CYP2C8 (unknown origin); format: ADME
T2 sequence (P10632 whole entry): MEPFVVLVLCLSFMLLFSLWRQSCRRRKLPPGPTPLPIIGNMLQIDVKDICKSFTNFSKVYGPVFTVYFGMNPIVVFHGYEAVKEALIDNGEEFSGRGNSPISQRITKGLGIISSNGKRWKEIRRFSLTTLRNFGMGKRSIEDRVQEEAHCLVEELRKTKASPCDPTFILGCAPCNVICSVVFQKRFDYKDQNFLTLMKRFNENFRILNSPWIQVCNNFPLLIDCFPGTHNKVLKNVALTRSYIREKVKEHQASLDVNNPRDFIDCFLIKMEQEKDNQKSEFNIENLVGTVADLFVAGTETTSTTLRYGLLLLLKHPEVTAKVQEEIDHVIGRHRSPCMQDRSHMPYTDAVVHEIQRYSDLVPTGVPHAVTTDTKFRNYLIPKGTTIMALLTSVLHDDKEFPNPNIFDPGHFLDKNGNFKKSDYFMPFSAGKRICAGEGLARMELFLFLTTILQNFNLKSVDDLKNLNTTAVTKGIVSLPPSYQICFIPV

[4] = molecular target: Cytochrome P450 3A4 (Homo sapiens, UniProt P08684); experiment: Inhibition of CYP3A4 (unknown origin); format: ADME
[5] = molecular target: Cytochrome P450 2D6 (Homo sapiens, UniProt P10635); experiment: Inhibition of CYP2D6 (unknown origin); format: ADME
[6] = Oral bioavailability in Sprague-Dawley rat at 10 mg/kg; format: ADME, organism-based; conditions: in vivo
[7] = Cmax in Sprague-Dawley rat plasma at 10 mg/kg, po; format: ADME, organism-based; parameters: dose 10 mg/kg, route oral
Summary of the method: (§1)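 Healthy male Sprague-Dawley rats given a single oral dose of 10 mg/kg. Portal vein plasma, systemic plasma and liver sampled. Cmax and Tmax determined, and AUC over 0–last. Liver/plasma ratio calculated from AUC(0-last).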

[8] = AUClast in C57BL/6 mouse plasma at 1 mg/kg, po administered as single dose; format: ADME, organism-based; parameters: dose 1 mg/kg, time 0 - last, route oral
Summary of the method: (§2)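 Healthy C57BL/6 mice given a single oral dose (1 or 5 mg/kg). Plasma and liver drug levels measured over time to give Tmax, Cmax and AUC0-last. Three mice per time point, reported as geometric mean.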

[9] = tested on: Mus musculus; experiment: Induction of IFN-alpha production in C57BL/6 mouse plasma assessed as time for peak induction of IFN-alpha at 1 mg/kg, po administered as single dose by ELISA; format: functional
Summary of the method: (§3)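 Healthy C57BL/6 mice given a single oral dose (1 or 5 mg/kg). Mouse IFN-α measured by ELISA in plasma and liver homogenates over time. Peak level (Fmax) and time of peak recorded. Three mice per time point, reported as geometric mean.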

[10] = AUClast in Sprague-Dawley rat portal vein at 10 mg/kg, po; format: ADME, organism-based; parameters: dose 10 mg/kg, time 0 - last, route oral; summary of the method: as §1
[11] = Cmax in C57BL/6 mouse liver at 1 mg/kg, po administered as single dose; format: ADME, organism-based; parameters: dose 1 mg/kg, route oral; summary of the method: as §2
[12] = AUClast in Sprague-Dawley rat liver at 10 mg/kg, po; format: ADME, organism-based; conditions: in vivo; summary of the method: as §1
[13] = Cmax in Sprague-Dawley rat portal vein at 10 mg/kg, po; format: ADME, organism-based; parameters: dose 10 mg/kg, route oral; summary of the method: as §1
[14] = Metabolic stability in rat liver microsomes assessed as drug metabolism after 15 mins at 1 uM
[15] = Tmax in Sprague-Dawley rat at 10 mg/kg, po; format: ADME, organism-based; conditions: in vivo; summary of the method: as §1
[16] = AUClast in Sprague-Dawley rat plasma at 10 mg/kg, po; format: ADME, organism-based; parameters: dose 10 mg/kg, time 0 - last, route oral; summary of the method: as §1
[17] = Tmax in C57BL/6 mouse at 1 mg/kg, po administered as single dose; format: ADME, organism-based; conditions: in vivo; summary of the method: as §2
[18] = Ratio of AUClast in liver to AUClast in plasma of Sprague-Dawley rat at 10 mg/kg, po; format: ADME, organism-based; conditions: liver and plasma; summary of the method: as §1
[19] = Cmax in Sprague-Dawley rat liver at 10 mg/kg, po
[20] = Plasma clearance in Sprague-Dawley rat at 2.5 mg/kg, iv; format: ADME, organism-based
[21] = tested on: Mus musculus; experiment: Induction of IFN-alpha production in C57BL/6 mouse liver assessed as peak IFN-alpha level at 1 mg/kg, po administered as single dose by ELISA; format: functional; summary of the method: as §3
[22] = species on record: Homo sapiens; experiment: Selectivity index, ratio of MEC for agonist activity at human TLR8 expressed in HEK293 cells to MEC for agonist activity at human TLR7 expressed in HEK293 cells as; format: cell-based
Summary of the method: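 Ratio of TLR8 to TLR7 LEC from HEK293 NFκB-luciferase reporter assays. Cells were transiently transfected with TLR7 or TLR8 construct plus NFκB-luc and treated with compound for 6 h at 37°C. LEC is the lowest concentration with signal at least two-fold above the assay SD, from quadruplicate dose-response curves.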

[23] = tested on: Rattus norvegicus; experiment: Plasma clearance in Sprague-Dawley rat at 2.5 mg/kg, iv relative hepatic blood flow; format: ADME, organism-based; conditions: in vivo
[24] = AUClast in C57BL/6 mouse liver at 5 mg/kg, po administered as single dose; format: ADME, organism-based; conditions: in vivo; summary of the method: as §2
[25] = Ratio of drug level in liver to plasma in C57BL/6 mouse at 1 mg/kg, po administered as single dose; format: ADME, organism-based; conditions: liver and plasma, 5 mg/kg, in the assay text read “5 mg/kg” for “1 mg/kg”
Summary of the method: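 Single oral dose to healthy C57BL/6 mice. Liver and plasma drug exposure measured, three mice per time point as geometric mean, and expressed as liver-to-plasma ratio.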

[26] = tested on: Mus musculus; experiment: Induction of IFN-alpha production in C57BL/6 mouse liver assessed as time for peak induction of IFN-alpha at 5 mg/kg, po administered as single dose by ELISA; format: functional; summary of the method: as §3
[27] = AUClast in C57BL/6 mouse plasma at 5 mg/kg, po administered as single dose; format: ADME, organism-based; parameters: dose 5 mg/kg, route oral, time 0 - last; summary of the method: as §2

Cytochrome P450 2D6, sequence (P10635 whole entry): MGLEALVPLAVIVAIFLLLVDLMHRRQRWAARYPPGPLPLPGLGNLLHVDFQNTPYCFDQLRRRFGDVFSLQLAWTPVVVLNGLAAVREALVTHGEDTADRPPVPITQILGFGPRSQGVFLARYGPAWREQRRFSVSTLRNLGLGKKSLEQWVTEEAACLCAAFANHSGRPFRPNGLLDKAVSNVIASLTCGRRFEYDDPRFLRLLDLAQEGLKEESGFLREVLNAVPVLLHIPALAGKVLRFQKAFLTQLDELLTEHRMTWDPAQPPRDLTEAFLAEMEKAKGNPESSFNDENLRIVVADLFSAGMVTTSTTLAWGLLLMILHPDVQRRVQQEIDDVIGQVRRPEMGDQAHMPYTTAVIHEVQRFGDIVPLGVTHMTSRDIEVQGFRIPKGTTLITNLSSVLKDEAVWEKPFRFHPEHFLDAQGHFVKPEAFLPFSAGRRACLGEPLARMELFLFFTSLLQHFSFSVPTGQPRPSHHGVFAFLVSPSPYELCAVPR
Cytochrome P450 3A4, sequence (P08684 whole entry): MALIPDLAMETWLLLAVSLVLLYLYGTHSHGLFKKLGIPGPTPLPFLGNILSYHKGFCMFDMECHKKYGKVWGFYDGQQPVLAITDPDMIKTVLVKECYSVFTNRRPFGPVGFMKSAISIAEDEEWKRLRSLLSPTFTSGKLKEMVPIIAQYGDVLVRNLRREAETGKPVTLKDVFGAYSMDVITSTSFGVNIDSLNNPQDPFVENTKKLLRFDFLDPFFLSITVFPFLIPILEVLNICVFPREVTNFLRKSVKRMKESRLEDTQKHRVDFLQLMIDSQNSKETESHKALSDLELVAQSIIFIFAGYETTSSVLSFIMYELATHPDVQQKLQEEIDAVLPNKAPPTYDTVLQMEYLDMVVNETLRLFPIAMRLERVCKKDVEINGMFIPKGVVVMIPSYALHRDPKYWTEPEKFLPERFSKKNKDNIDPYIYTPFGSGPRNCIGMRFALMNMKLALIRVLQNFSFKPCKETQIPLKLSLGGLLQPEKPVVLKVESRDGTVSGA

## CCCCNc1nc(N)nc2cccc(C(=O)NC(C)C)c12
[1]
  IC50: > 10 µM
[2]
  CC50 at 6 h: > 25 µM
[3]
  IC50: > 10 µM
[4]
  IC50: > 10 µM
[5]
  IC50: > 10 µM

## CCCCNc1nc(N)nc2ccccc12
[6]
  bioavailability: 5.4%
[7]
  Cmax: 33 ng/mL
[8]
  AUC(0-t): 3 ng·h/mL
[9]
  Time: 1 h
[10]
  AUC(0-t): 1520 ng·h/mL
[11]
  Cmax: 207 ng/mL
[12]
  AUClast: 6450 ng·h/g
[13]
  Cmax: 583 ng/mL
[14]
  metabolised at 0.25 h, 1 µM: 95%
[15]
  Tmax: 30 min
[2]
  CC50 at 6 h: 18 to 25 µM
[16]
  AUC(0-t): 56 ng·h/mL
[17]
  Tmax: 30 min
[18]
  Kp: > 100
[19]
  Cmax: 2030 ng/g
[20]
  clearance: 163 mL/min/kg
[21]
  Fmax: 200 pg/mg

## CCCCNc1nc(N)nc2cccc(C(=O)NC)c12
[1]
  IC50: > 10 µM
[2]
  CC50 at 6 h: > 25 µM
[3]
  IC50: > 10 µM
[4]
  IC50: > 10 µM
[5]
  IC50: > 10 µM

## CCCCNc1nc(N)nc2cccc(OCc3ccccc3)c12
[1]
  IC50: 0.3 µM
[2]
  CC50 at 6 h: 10 µM
[3]
  IC50: > 10 µM
[5]
  IC50: 5.7 µM
[22]
  Ratio: 10

## CCCCNc1nc(N)nc2cccc(C(=O)N(C)Cc3ccccc3)c12
[6]
  bioavailability: 1.2%
[7]
  Cmax: 9 ng/mL
[10]
  AUC(0-t): 621 ng·h/mL
[12]
  AUClast: 1064 ng·h/g
[13]
  Cmax: 209 ng/mL
[1]
  IC50: > 10 µM
[14]
  metabolised at 0.25 h, 1 µM: 99%
[15]
  Tmax: 30 min
[2]
  CC50 at 6 h: > 25 µM
[16]
  AUC(0-t): 37 ng·h/mL
[3]
  IC50: > 10 µM
[23]
  CL: 79%
[18]
  Kp: 30
[19]
  Cmax: 369 ng/g
[20]
  clearance: 55 mL/min/kg
[4]
  IC50: 8.5 µM
[5]
  IC50: 5.6 µM

## CCCCNc1nc(N)nc2cccc(C(=O)N[C@H](C)c3ccccc3)c12
[1]
  IC50: > 10 µM
[2]
  CC50 at 6 h: > 25 µM
[3]
  IC50: > 10 µM
[4]
  IC50: > 10 µM
[5]
  IC50: > 10 µM

## CCCCNc1nc(N)nc2cccc(C(=O)N[C@@H](C)c3ccccc3)c12
[6]
  bioavailability: 20%
[7]
  Cmax: 87 ng/mL
[10]
  AUC(0-t): 902 ng·h/mL
[12]
  AUClast: 15841 ng·h/g
[24]
  AUClast: 6619 ng·h/g
[13]
  Cmax: 276 ng/mL
[1]
  IC50: > 10 µM
[14]
  metabolised at 0.25 h, 1 µM: 54%
[15]
  Tmax: 240 min
[2]
  CC50 at 6 h: > 25 µM
[16]
  AUC(0-t): 439 ng·h/mL
[3]
  IC50: > 10 µM
[25]
  Kp: 23
[26]
  Time: 4 h
[18]
  Kp: 36
[27]
  AUC(0-t): 365 ng·h/mL
[19]
  Cmax: 4930 ng/g
[4]
  IC50: > 10 µM
[5]
  IC50: > 10 µM
[22]
  Ratio: > 250

## CCCCNc1nc(N)nc2cccc(OCc3ccccc3OC)c12
[1]
  IC50: 2.9 µM
[2]
  CC50 at 6 h: > 25 µM
[3]
  IC50: > 10 µM
[4]
  IC50: > 10 µM
[5]
  IC50: > 10 µM
[22]
  Ratio: 90

## CCCCNc1nc(N)nc2cccc(OCc3ccccn3)c12
[1]
  IC50: 1.3 µM
[2]
  CC50 at 6 h: > 25 µM
[3]
  IC50: > 10 µM
[4]
  IC50: > 10 µM
[5]
  IC50: > 10 µM

## CCCCNc1nc(N)nc2cccc(OCc3ccc(CO)cc3OC)c12
[1]
  IC50: > 10 µM
[2]
  CC50 at 6 h: 16 µM
[3]
  IC50: > 10 µM
[4]
  IC50: > 10 µM
[5]
  IC50: 4.4 µM
[22]
  Ratio: > 200

## CCCCNc1nc(N)nc2cccc(C(=O)NCc3ccccc3)c12
[1]
  IC50: > 10 µM
[2]
  CC50 at 6 h: > 25 µM
[3]
  IC50: > 10 µM
[4]
  IC50: > 10 µM
[5]
  IC50: 6.6 µM

## CCCCNc1nc(N)nc2cccc(OCc3nccc(OC)c3OC)c12
[1]
  IC50: 4.1 µM
[2]
  CC50 at 6 h: 16 µM
[3]
  IC50: > 10 µM
[4]
  IC50: 9.9 µM
[5]
  IC50: > 10 µM

## CCCCNc1nc(N)nc2cccc(OCc3cccnc3)c12
[1]
  IC50: 0.9 µM
[2]
  CC50 at 6 h: > 25 µM
[3]
  IC50: > 10 µM
[4]
  IC50: 6.7 µM
[5]
  IC50: > 10 µM
